# Compound activity (PubChem)
# GalR3 antagonist: antagonists of human GalR3. O60755. AID 651719. HEK293 GalR3-CNG cAMP membrane potential fluorescence; galR3 body fused to GalR1 C-terminus. 360,000 tested, 0.44% active. inhibition, % at 3 µM;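 active means inhibition above the screen-wide average plus 3 SD, cut at about 13% in these data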;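 further: forskolin and galanin both at EC90 stimulate the cells; cAMP rise reported by CNG channel membrane potential dye signal; 0% = forskolin plus galanin with DMSO and 100% = forskolin alone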
# Target sequence (O60755 1-299 limits assumed): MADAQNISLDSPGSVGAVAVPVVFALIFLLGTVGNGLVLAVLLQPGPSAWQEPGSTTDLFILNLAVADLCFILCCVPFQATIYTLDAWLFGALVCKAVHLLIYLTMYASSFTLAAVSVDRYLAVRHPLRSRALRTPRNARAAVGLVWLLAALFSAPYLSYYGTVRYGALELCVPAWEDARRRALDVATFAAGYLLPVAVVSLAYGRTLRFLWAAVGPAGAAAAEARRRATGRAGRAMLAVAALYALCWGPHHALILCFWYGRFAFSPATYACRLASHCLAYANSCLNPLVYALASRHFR
# TAG inh: inhibitors of triacylglycerol accumulation. H9c2 cells, Nile Red lipid (TAG) fluorescence; cells loaded with 200 µM oleic acid. inhibition, % at 12.5 µM. 230,000 tested, 0.66% active. AID 651582;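 active means pattern-corrected inhibition of lipid staining of at least 50% with the nuclear-stain viability signal not falling by more than 50%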;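 further: 0% = DMSO wells and 100% = triacsin C control wells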
# MC4R barr agon: activates human MC4R beta-arrestin recruitment | activation, % at 8.9 µM | U2OS MC4R beta-arrestin complementation, luminescence; percent of melanotan II response, DMSO zero | AID 540308 | 360,000 tested, 0.98% active | P32245;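 active means activation above a per-plate cutoff, the mean activation of sample wells on that plate plus 3 SD, cut at about 8% in these data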
# Target sequence (P32245 whole entry, looked up): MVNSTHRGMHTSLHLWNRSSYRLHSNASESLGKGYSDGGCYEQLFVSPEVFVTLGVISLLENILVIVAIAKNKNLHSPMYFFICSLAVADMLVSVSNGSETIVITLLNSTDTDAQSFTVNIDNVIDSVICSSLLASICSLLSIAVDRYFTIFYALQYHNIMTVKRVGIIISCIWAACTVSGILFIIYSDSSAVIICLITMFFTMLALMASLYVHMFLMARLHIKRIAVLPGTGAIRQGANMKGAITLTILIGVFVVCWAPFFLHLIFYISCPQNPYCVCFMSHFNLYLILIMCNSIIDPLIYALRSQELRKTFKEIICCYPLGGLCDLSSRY
# MC4R antag cAMP: antagonists of human melanocortin 4 receptor (MC4R). AID 540295. 360,000 tested, 0.48% active. inhibition, % at 6.5 µM. MC4R-expressing cells, MTII-stimulated cAMP, LANCE TR-FRET;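 active means inhibition above its plate's cutoff, the mean of tested wells on that plate plus 3 SD, cut at about 29% in these data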;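 further: 0% = Melanotan II alone and 100% = Melanotan II plus saturating MCL0020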
#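 System: U2OS cells stably expressing human melanocortin 4 receptor (MC4R). Reagent: Melanotan II challenge after compound preincubation. Doses: 6.5 µM. Times: 30-min compound, 1-h challenge, 1-h detection, room temperature. Measured by: TR-FRET with Eu-cAMP and labeled anti-cAMP, 671 nm. Replicates: singlicate.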
# Calb FLC: C. albicans growth modulation with fluconazole; growth inhibition, % (no concentration beside the values); C. albicans CaCi-2 + fluconazole, Alamar Blue growth, 48 h; AID 1979; 300,000 tested, 0.57% active;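 active means growth inhibition above about 58% in most replicates, limit read from the data, passing the limit was not always enough; inconclusive means exactly half the replicates above a set limit; inactive means most replicates below a set limit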;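 further: all wells also contain fluconazole at 8 µg/ml as a sub-toxic cotreatment; 0% = median of DMSO wells and 100% = median of geldanamycin control wells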
# Efflux pump inh: inhibitors of Candida antifungal efflux pumps expressed in yeast; 330,000 tested, 0.44% active; S. cerevisiae Candida pump triplex, Nile Red efflux; AID 485275; inhibition, % at 10 µM;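 active means plate passing quality check with inhibition over a set limit, or well fluorescence over plate mean plus 4 SD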;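 further: Nile Red retained in pooled yeast measured as flow cytometry median fluorescence; 0% = buffer negative control and 100% = Enniatin B positive control; higher means more Nile Red kept so more efflux inhibition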
# * hit, by the source's call; ? = inconclusive; / = not tested or not shown. An excerpt weighted towards active compounds, which were near 2.9% of everything screened.
SMILES,GalR3 antagonist,TAG inh,MC4R barr agon,MC4R antag cAMP,Calb FLC,Efflux pump inh
Oc1ccc(C[C@H]2CN([C@@H](Cc3cccc(O)c3)CN3CCC[C@@H]3CN3C(=S)NC[C@@H]3Cc3ccccc3)C(=S)N2CC2CCCCC2)cc1,-5.2,/,/,/,/,/
CC1(C(=O)NCc2ccc(C(F)(F)F)cc2)CCN1Cc1ccc(-c2ccccc2)o1 (configuration not stated),-5.0,6.7,0.0,7.6,/,/
CC[C@@H]1C(c2ccc(F)cc2)=NN(c2ccc(Br)cc2)[C@H]1C(=O)N1CCOC1=O,-3.3,-6.5,9.6*,11.4,/,0.2
O=C(Nc1ccccc1)Nc1ccc2ccccc2c1,-4.8,-4.5,1.9,9.2,11.4,0.0
CO/N=C/c1ccc(N2CCN(C(=O)c3ccc(C)cc3)CC2)c([N+](=O)[O-])c1,-5.0,/,0.3,1.0,108.6*,0.1
CCC[C@@H](CNC)NC[C@H](Cc1ccccc1)NCCCCc1ccccc1,-5.7,130.6*,0.4,4.4,-30.2,0.1
COc1ccc(NC(=O)c2cc([N+](=O)[O-])ccc2O)cc1,-10.5,-30.6,0.1,12.9,83.0*,-0.1
CN1CCN(C(=S)c2cn(Cc3ccc(F)cc3)c3ccccc23)CC1,-7.6,-10.1,-2.9,-8.7,121.2*,-0.2
O=C(Nc1ccncc1)C1c2ccccc2Oc2ccccc21,-4.6,6.1,-2.8,-2.4,-11.8,0.3
COC(=O)c1c(NC(=O)Cc2cccs2)sc2c1CCC(C)C2 (configuration not stated),-3.0,/,0.8,-3.1,-7.6,-0.1
COCc1cc(CN2CCN(C)CC2)c(O)c2ncccc12,-3.5,/,-0.5,2.0,107.5*,0.1
CCCCN(C)S(=O)(=O)c1ccc(C(=O)Nc2nnc(-c3cccs3)o2)cc1,/,/,/,/,84.2*,0.0
O=C(CN1C(=O)S/C(=C\c2ccccc2)C1=O)NNC(=O)c1ccccc1O,-8.6,/,0.1,12.7,-3.1,0.1
Cc1ccc(C)c(N2CCN(S(=O)(=O)c3c(C)noc3/C=C/N(C)C)CC2)c1,-3.7,13.8,2.5,3.9,8.6,0.8*
COc1ccc(/C=C2\SC(=O)N(CC(=O)NNC(=O)c3ccccc3O)C2=O)cc1OC,-2.0,/,-1.3,-2.9,104.8*,-0.2
O=C(OCn1ncc(Cl)c(Cl)c1=O)c1cccc(C(F)(F)F)c1,/,/,3.6,21.6,98.0*,-0.1
O=C(c1ccc(COc2ccc(Cl)cc2)o1)N1N=C(C(F)F)CC1(O)C(F)F (configuration not stated),-0.9,/,8.7*,-5.0,-0.8,0.1
Cc1nc(N2CCN(c3ccccn3)CC2)c2c(C)c(C(=O)N3CCN(c4ccc(F)cc4)CC3)sc2n1,-9.4,/,0.9,2.4,1.1,0.5*
CN1C(=O)c2ccccc2C(C(=O)O)C1c1cccc(Cl)c1 (configuration not stated),7.1,/,-1.5,-4.2,10.0,0.7
CN(C)CCOC1(Cc2ccc(F)cc2)CCC(C(C)(C)C)CC1 (configuration not stated),-4.8,30.4,-1.1,-3.8,/,/
CN(C)S(=O)(=O)c1ccc(NC(=O)/C=C/c2ccccc2Cl)cc1,0.6,/,-2.7,5.5,7.7,0.8
COC(=O)C[C@H](NC(=O)Cn1cc(C)c(=O)[nH]c1=O)C(=O)OC,0.3,0.9,-1.6,-10.5,/,/
CCC(Sc1nc2ccccc2[nH]1)C(=O)Nc1cc(C)on1 (configuration not stated),-2.2,/,-1.2,5.4,-14.1,-0.1
CN1OC[C@@H]2CN(Cc3ccccc3)[C@H](c3cccc(-c4ccc(C#N)cc4)c3)C[C@@H]21,-3.9,-14.1,1.0,6.1,/,/
CC1(C(=O)NS(=O)(=O)c2ccc(Br)cc2)CCN1C(=O)Cc1cccs1 (configuration not stated),-6.6,0.9,-1.9,2.1,/,/
SMILES,GalR3 antagonist,TAG inh,MC4R barr agon,MC4R antag cAMP,Calb FLC,Efflux pump inh
CC(C)C[C@@H](CN1CCC[C@H]1CN1C(=O)C(=O)NC[C@@H]1Cc1ccccc1)N1C[C@H](Cc2ccccc2)N(CC2CCCCCC2)C(=O)C1=O,-7.0,/,/,/,/,/
Cc1ccc2nc(Nc3nc(-c4ccccc4)cc(=O)[nH]3)nc(C)c2c1,-3.5,16.3,-0.6,-7.9,3.0,0.0
c1ccc2c(c1)OCC(CNCC1COc3ccccc3O1)O2 (configuration not stated),-9.8,/,-0.1,4.6,-14.2,-0.1
CCC1=NN(C(=O)c2ccccc2O)C(O)(c2ccccc2)C1 (configuration not stated),-0.5,31.0,0.6,11.4,107.4*,-0.1
CC(=O)Oc1cccc(N2C(=O)c3ccc(C(=O)Nc4c[nH]c(=O)[nH]c4=O)cc3C2=O)c1,/,-11.8,-0.1,41.6*,-0.7,0.1
O=c1[nH]c2ccc(Cl)cc2c(O)c1-c1ccccc1,-2.0,0.7,0.1,7.0,29.6,0.0
Cc1ccccc1-n1c(=O)c(C#N)cc2c(=O)n3ccccc3nc21,-3.5,/,-0.5,7.8,54.5*,-0.1
CCOC(=O)c1oc2ccccc2c1NC(=O)c1ccc2c(c1)OCO2,-9.2,/,9.4*,10.8,1.8,0.0
CN1CCN(c2ccccc2NC(=O)c2ccc(-c3ccc(Br)cc3)o2)CC1,/,28.0,-2.7,6.0,-3.3,0.1
CS(=O)(=O)NN1C(=O)c2ccccc2NC1c1cccc2cccnc12 (configuration not stated),-3.2,-1.3,-1.8,8.1,80.3*,-0.1
Cc1cc(Cl)n2nc(C)c(-c3ccc(Cl)cc3)c2n1,-9.7,13.0,-4.3,26.5,112.8*,0.1
Cc1cccc(C=NNc2cc(C)c3cccc(C)c3n2)n1,-7.5,/,/,/,/,/
Cc1cc(=O)oc2cc(OCc3c(F)cccc3Cl)ccc12,-9.5,/,/,/,/,/
Cc1ccccc1OCC(O)Cn1c(=N)n(Cc2ccccc2)c2ccccc21 (configuration not stated),-6.9,129.3,9.1*,-0.6,15.6,0.1
CCNc1ccc(C(=O)OCC(=O)NC(=O)NCC(C)C)cc1[N+](=O)[O-],1.0,-5.2,-3.2,9.8,-6.2,0.1
CN(C)CCNC(=O)C1(C)Cc2c(-c3cccc(C(F)(F)F)c3)ccnc2O1 (configuration not stated),-5.6,9.1,0.1,2.9,/,/
Cc1cc(C(=O)NNC(=O)Nc2ccc(Cl)cc2)no1,3.8,9.6,1.8,-0.8,4.0,0.2
O=C(CN(C(=O)CNC(=O)c1cccs1)c1ccccc1F)NC1CCCCC1,-10.7,/,1.5,21.9,-2.6,0.0
CN(C(=O)CSc1ncnc2sc3c(c12)CCCC3)C1CCS(=O)(=O)C1 (configuration not stated),-4.1,-16.3,-0.3,-6.6,/,-0.4
O=C(NCc1ccccc1)[C@@H]1CCCN1C(=O)[C@H]1CCCN1C(=O)c1cccs1,-5.2,/,/,/,/,/
COc1cc(OC)cc(C(=O)NCC2CCN(C(=O)C(=O)c3cc4ccccc4o3)CC2)c1,0.8,/,/,/,/,/
Cc1ccccc1CNC(=O)CN(c1cccc([N+](=O)[O-])c1)S(C)(=O)=O,-3.8,-2.5,1.5,30.3*,12.0,0.1
Cc1ccc(-c2noc(CCC(=O)Nc3cc(C)ccn3)n2)cc1,0.3,-23.9,9.2*,11.4,0.1,-0.1
N#Cc1c(Cl)nsc1NC(=O)c1ccccc1,-3.3,4.9,1.5,4.0,106.2*,-0.2
COc1ccc(/C=C/C(=O)N(c2ccccn2)C2CCCCC2)cc1OC,-1.5,3.8,-1.0,0.6,83.4*,0.0
COCCNc1nc(Oc2cccc(NC(C)=O)c2)c2sc(-c3ccccc3)cc2n1,-7.7,22.1,9.1*,22.8,/,/
